In data set [1] the test system is MDA-MB-231. Description: Antiproliferative activity against human MDA-MB-231 cells assessed as inhibition of cell growth incubated for 72 hrs by MTT assay. It counts as functional. The procedure, abridged: (§1)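 MTT viability read-out after 72 h exposure of TNBC cells to increasing compound concentrations. GI50 = concentration giving 50% growth inhibition; mean ± SD from at least two independent experiments run in duplicate. Stocks of the ester prodrugs prepared in DMF, parent compound stocks in DMSO.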
In general terms: Formazan colour is commonly taken as a measure of viable cells.

Data set [2] is described as follows: Inhibition of CREB (unknown origin) expressed in HEK293T cells transfected with pCRE-RLuc assessed as inhibition of forskolin-induced CREB transcription activity by luciferase reporter gene assay. The following applies: Homo sapiens, HEK-293T. The class given is cell-based. Put shortly:
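HEK293T cells transiently transfected with pCRE-RLuc (Renilla luciferase under CREB control), treated with graded compound concentrations, then stimulated with forskolin to raise CREB phosphorylation; luciferase signal read. IC50 = concentration halving reporter transcription; mean ± SD of at least two experiments in triplicate. Prodrug stocks in DMF, parent in DMSO.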
For orientation: Reporter assays use an easily measured gene product as a stand-in for the process of interest.

Data set [3] can be described thus: Stability of the compound in DMSO. The class given is physicochemical.
Data set [4] in a line: Ratio of GI50 for human MDA-MB-231 cells to GI50 for human MDA-MB-468 cells assessed as cell growth inhibition measured after 72 hrs by MTT assay. The class given is functional.
Data set [5] relates to MDA-MB-468. In words: Antiproliferative activity against human MDA-MB-468 cells assessed as inhibition of cell growth incubated for 72 hrs by MTT assay. The class given is functional. The procedure, abridged: as §1
The nature of data set [6]: Stability of the compound in DMEM at 200 uM incubated for 5 to 30 mins in presence of 10% FBS by HPLC analysis. The following applies: time min 5-30. The procedure, abridged: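 Compound at 200 μM incubated in DMEM with 10% FBS at 37 °C; aliquots withdrawn at various time points and analysed by HPLC, peaks assigned by comparison with authentic reference samples.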
Data set [7] is described as follows: Aqueous solubility of the compound in distilled de-ionized water. The class given is physicochemical.

By GI50 is commonly meant the concentration giving 50% growth inhibition. One may read the IC50 as the concentration needed to halve the response being measured. In general, solubility refers to the dissolved amount per volume that the medium holds. Read a high solubility as a readily soluble substance.

Molecules are shown by their SMILES.

With `NCCCOc1cc2ccccc2cc1C(=O)Oc1cc(Cl)ccc1NC(=O)c1cc2ccccc2cc1OCCN`, the values for the GI50 in data set [1] and in data set [5] were 540 nM and 45 nM, respectively. Further, the IC50 in data set [2] came to 260 nM. Also, the Stabilty entry in data set [3] is given as “Unstable”. In data set [4], the “Ratio IC50” value came out at 10.
In the case of `Cl.Cl.NCCCOc1cc2ccccc2cc1C(=O)Nc1ccc(Cl)cc1OC(=O)c1cc2ccccc2cc1OCCN`, the GI50 in data set [1] came to 670 nM; in data set [5] it was 32 nM. Moreover, in data set [6], the Stability result is “Unstable”. The same compound showed a solubility in data set [7] of more than 100 mg/mL. The IC50 in data set [2] was 250 nM. Besides, the Stabilty result in data set [3] is reported as “Unstable”. In addition, the “Ratio IC50” value in data set [4] worked out at 10.
`Cl.NCCCOc1cc2ccccc2cc1C(=O)NCCOc1cc2ccccc2cc1C(=O)Nc1ccc(Cl)cc1O` yielded a solubility in data set [7] of less than 0.5 mg/mL.

These data come from ChEMBL document CHEMBL4699454, “Mechanistic insights into the activation of ester prodrugs of 666-15” (Bioorg Med Chem Lett, 2020).
